# Data taken from ChEMBL document CHEMBL1155020, “Trithiocarbonates as a novel class of HDAC inhibitors: SAR studies, isoenzyme selectivity, and pharmacological profiles” (J Med Chem, 2008).
# Active and inactive are the calls of the source. The calls are words filed in the database; no cut-off is given here.
# Key:
# Histone deacetylase 1 = Histone deacetylase 1 (Homo sapiens, UniProt Q13547); assay: Inhibition of recombinant HDAC1 expressed in HEK293 cells; format: cell-based
# [1] = molecular target: T1, Protein deacetylase HDAC6 (Homo sapiens, UniProt Q9UBN7); assay: Inhibition of recombinant HDAC6 expressed in HEK293 cells; format: cell-based
# T1 sequence (Q9UBN7 whole entry): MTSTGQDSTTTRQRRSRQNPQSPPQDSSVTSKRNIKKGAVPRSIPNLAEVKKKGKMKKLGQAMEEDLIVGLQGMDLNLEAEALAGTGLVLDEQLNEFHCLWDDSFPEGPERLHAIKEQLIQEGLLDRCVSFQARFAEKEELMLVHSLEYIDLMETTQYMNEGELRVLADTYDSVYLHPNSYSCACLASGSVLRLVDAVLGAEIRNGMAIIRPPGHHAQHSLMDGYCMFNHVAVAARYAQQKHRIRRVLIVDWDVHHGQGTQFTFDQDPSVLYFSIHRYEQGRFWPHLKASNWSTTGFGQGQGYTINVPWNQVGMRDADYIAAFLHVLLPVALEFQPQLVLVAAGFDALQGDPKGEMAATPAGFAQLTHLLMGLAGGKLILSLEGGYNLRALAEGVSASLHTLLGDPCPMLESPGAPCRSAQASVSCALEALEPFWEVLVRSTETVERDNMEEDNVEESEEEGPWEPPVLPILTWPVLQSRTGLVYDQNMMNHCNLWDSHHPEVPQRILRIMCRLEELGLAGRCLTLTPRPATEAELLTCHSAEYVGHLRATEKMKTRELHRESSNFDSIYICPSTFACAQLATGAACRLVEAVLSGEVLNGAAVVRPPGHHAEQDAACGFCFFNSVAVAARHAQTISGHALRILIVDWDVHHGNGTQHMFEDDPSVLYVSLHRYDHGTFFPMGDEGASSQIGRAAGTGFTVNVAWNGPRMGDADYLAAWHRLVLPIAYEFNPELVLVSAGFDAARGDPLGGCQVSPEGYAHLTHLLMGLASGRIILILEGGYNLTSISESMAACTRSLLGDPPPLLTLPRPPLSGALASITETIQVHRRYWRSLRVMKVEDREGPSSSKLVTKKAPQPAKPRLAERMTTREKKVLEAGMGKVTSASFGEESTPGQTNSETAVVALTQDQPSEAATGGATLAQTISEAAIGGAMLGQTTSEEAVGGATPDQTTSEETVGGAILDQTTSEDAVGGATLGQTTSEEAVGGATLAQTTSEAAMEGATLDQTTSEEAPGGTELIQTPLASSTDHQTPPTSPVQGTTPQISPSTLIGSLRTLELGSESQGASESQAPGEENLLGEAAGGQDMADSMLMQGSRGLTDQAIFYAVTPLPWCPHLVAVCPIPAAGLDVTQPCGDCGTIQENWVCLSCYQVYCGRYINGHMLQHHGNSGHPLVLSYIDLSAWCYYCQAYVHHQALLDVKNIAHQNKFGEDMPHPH
# Histone deacetylase [2] = assay: Inhibition of nuclear HDAC isolated from human HeLa cells; format: cell-based
# Histone deacetylase [3] = assay: Inhibition of HDAC in human HeLa cells; format: cell-based
# HeLa [4] = assay: Cytotoxicity against human HeLa cells after 72 hrs by alamar blue assay; format: functional, cell-based
# Method in brief: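 HeLa cells were seeded at densities allowing growth through 72 h of compound exposure at 37 °C, 5% CO2. Viability was read by Alamar Blue (resazurin) reduction. Replicate assays were averaged, and IC50 was taken from concentration-effect curves.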
# Histone deacetylase [5] = assay: Inhibition of HDAC in human HeLa cells assessed as induction of histone H3 hyperacetylation after 24 hrs; format: cell-based
# RKO [6] = assay: Induction of apoptosis in human RKO cells at 10 uM after 24 hrs by flow cytometry
# [7] = molecular target: T2, Histone deacetylase (Homo sapiens) (UniProt Q13547+O15379+Q9UBN7+Q92769+Q9UQL6+Q8WUI4+Q9BY41+Q96DB2+P56524+Q9UKV0+Q969S8); assay: Inhibition of HDAC in human RKO cells assessed as induction of histone H3 serine 10 phosphorylation at 1 to 10 uM after 24 hrs by Western blotting; format: cell-based
# Method in brief: (§1)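 RKO cells were treated for 24 h with compound at 1, 3 and 10 µM. Lysates were run on SDS-PAGE and Western blots probed for histone H3 S10 phosphorylation and histone H3 K1-20 acetylation, with β-actin reprobe as control.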
# [8] = molecular target: T2, Histone deacetylase (Homo sapiens); assay: Inhibition of HDAC in human RKO cells assessed as induction of histone H3 lysine 1 to 20 hyperacetylation at 1 to 10 uM after 24 hrs by Western blotting; format: cell-based; method in brief: as §1
# [9] = molecular target: T1, Protein deacetylase HDAC6; assay: Inhibition of recombinant HDAC6 expressed in HEK293 cells using variable substrate concentration by Lineweaver-Burke plot; format: cell-based
# Method in brief: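 Inhibitor was used at 1/4, 1/2, 1, 2 and 4 times the IC50-derived concentration. Ki was obtained from Lineweaver-Burk plots, with y-axis intersection indicating substrate competition.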
# HeLa [10] = assay: Cytotoxicity against human HeLa cells at 50 uM after 72 hrs by alamar blue assay; format: functional
# [11] = molecular target: T2, Histone deacetylase (Homo sapiens); assay: Inhibition of nuclear HDAC isolated from human HeLa cells at 32 uM; format: cell-free
# [12] = molecular target: T3, Protein deacetylase HDAC6 (Homo sapiens) (UniProt Q9UBN7); assay: Inhibition of recombinant HDAC6 expressed in HEK293 cells at 32 uM; format: cell-based
# T3 sequence (whole entry): T1 sequence (Q9UBN7 whole entry)
# RKO [13] = assay: Cytotoxicity against arrested non proliferative human RKO cells after 24 hrs; format: functional, cell-based; settings: in the assay text read “after 72 hrs” for “after 24 hrs”
# Method in brief: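 Alamar Blue (resazurin) read-out of metabolic activity. RKO p21waf1 transfectant cells were arrested by inducing p21waf1 with 10 µM ponasterone A for 24 h, then seeded at 2 × 10^4 cells/well and treated with compound. IC50 was taken from the concentration-effect curve.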
# RKO [14] = assay: Induction of apoptosis in human RKO cells assessed as accumulation at subG1 phase by flow cytometry; format: functional, cell-based
# Method in brief: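 RKO cells were seeded at 5 × 10^5 per 10 cm dish and grown for 24 h in log phase. They were then exposed to compound at 1 and 10 µM for 24 h. Flow cytometry assigned cells to subG1 (apoptosis), G1 (2N), S and G2/M (4N).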
# Chain of Histone deacetylase 1 (Q13547 whole entry): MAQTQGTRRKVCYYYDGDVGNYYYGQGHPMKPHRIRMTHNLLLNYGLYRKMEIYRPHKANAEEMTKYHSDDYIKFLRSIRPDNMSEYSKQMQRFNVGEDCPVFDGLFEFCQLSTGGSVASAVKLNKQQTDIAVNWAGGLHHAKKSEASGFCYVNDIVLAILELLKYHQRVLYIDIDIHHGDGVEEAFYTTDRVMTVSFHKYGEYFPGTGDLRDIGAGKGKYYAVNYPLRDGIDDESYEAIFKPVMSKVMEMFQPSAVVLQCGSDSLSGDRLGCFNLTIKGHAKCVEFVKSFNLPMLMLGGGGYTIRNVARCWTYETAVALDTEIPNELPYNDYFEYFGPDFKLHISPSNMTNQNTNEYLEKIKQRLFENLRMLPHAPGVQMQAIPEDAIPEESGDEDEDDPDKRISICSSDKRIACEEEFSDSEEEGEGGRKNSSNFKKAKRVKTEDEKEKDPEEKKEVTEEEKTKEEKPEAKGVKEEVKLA
SMILES,IC50 (Histone deacetylase 1) [nM],IC50 [1] [nM],IC50 (Histone deacetylase [2]) [µM],IC50 (Histone deacetylase [3]) [µM],EC50 (Histone deacetylase [5]) [µM],Activity [7],Activity [8],Ki [9] [nM],inhibition [11] [%],inhibition [12] [%],IC50 (HeLa [4]) [µM],Activity (RKO [6]),inhibition at 50 µM (HeLa [10]) [%],Activity (RKO [13]),Activity (RKO [14])
CCSC(=S)SCC(=O)c1ccc(-c2ccc(CNc3cnc4ccccc4c3)cn2)s1,555,438,0.008,0.683,4.8,,,,,,2.7,Active,,,
CCOC(=S)SCC(=O)c1ccc(NC(C)=O)cc1,536,90,0.386,26.2,2.9,Active,Active,,,,3.61,Active,,,
CCSC(=S)SCC(=O)c1ccc(CC(=O)Nc2ccc(OC)cc2)s1,251,116,0.01,7.53,0.76,,,,,,6.61,,,,
CCSC(=S)SCC(=O)c1cccc(S(=O)(=O)N(C)c2ccc(OC)cc2)c1,5330,2040,0.11,,,,,,,,,,43,,
CCSC(=S)NCC(=O)c1ccc(OC)cc1,,,,,,,,,-3,-8,,,26,,
CCSC(=S)SCC(=O)c1ccc(C)cc1,6990,1250,0.375,81.2,4.8,,,,,,,Active,,Active,Active
CCCC(=S)SCC(=O)c1ccc(OC)cc1,422,110,0.123,3.41,,,,,,,5.71,,,,
CCSC(=S)SCC(=O)c1ccc(NC(=O)c2cnc3ccccc3c2)cc1,980,119,0.066,0.748,,,,,,,50,,,,
CCSC(=S)SCC(=O)c1cccc(S(=O)(=O)Nc2cccc(C(N)=O)c2)c1,1560,181,0.097,1.15,,,,,,,7.74,,,,
CCSC(=S)SCC(=O)c1ccc(NC(C)=O)cc1,1680,180,0.318,0.857,,,,,,,1.46,,,,
CCSC(=S)SCC(=O)c1ccc(CNC(=O)c2ccccc2)cc1,523,301,0.046,0.632,,,,,,,12.7,,,,
CCSC(=S)SCC(=O)c1ccc(NS(=O)(=O)c2ccc(Cl)cc2)cc1,2490,979,0.025,1.74,,,,,,,10.4,,,,
CCSC(=S)SCC(=O)c1cccc(NC(=O)c2cccnc2)c1,388,38,0.184,0.646,,,,,,,7.02,,,,
CCSC(=S)SCC(=O)c1cccc(NC(C)=O)c1,2930,329,0.506,3.28,,,,,,,9.38,,,,
CCSC(=S)SCC(=O)c1ccc(NS(=O)(=O)c2ccccc2)cc1,1870,382,0.042,0.8,,,,,,,9.04,,,,
CCSC(=S)SCC(=O)c1cccc(CNC(C)=O)c1,38200,816,6.59,6.82,,,,,,,11.3,,,,

# Further lines, with some results ahead:
IC50 (Histone deacetylase 1) [nM],IC50 [1] [nM],IC50 (Histone deacetylase [2]) [µM],IC50 (Histone deacetylase [3]) [µM],EC50 (Histone deacetylase [5]) [µM],Activity [7],Activity [8],Ki [9] [nM],inhibition [11] [%],inhibition [12] [%],SMILES,IC50 (HeLa [4]) [µM],Activity (RKO [6]),inhibition at 50 µM (HeLa [10]) [%],Activity (RKO [13]),Activity (RKO [14])
,,,,,,,140,,,CCSC(=S)SCC(=O)c1ccn(S(=O)(=O)c2ccccc2)c1,,,,,
762,250,0.038,9.84,2.4,Active,Active,,,,CCSC(=S)SCC(=O)c1ccc(CC(=O)NCc2ccccc2)s1,0.71,,,,
5780,830,0.09,1.5,,,,,,,CCSC(=S)SCC(=O)c1ccc(C(=O)NCc2ccccc2)cc1,23.9,,,,
887,175,0.026,0.6,,,,,,,CCSC(=S)SCC(=O)c1ccc(CC(=O)NCc2ccc(OC)cc2)s1,1.45,,,,
7120,346,0.719,2.07,,,,,,,CCSC(=S)SCC(=O)c1ccc(CNC(C)=O)cc1,17.9,,,,
27900,521,0.074,1.11,,,,,,,CCSC(=S)SCC(=O)c1ccc(C(=O)Nc2ccccc2)cc1,25.8,,,,
497,135,0.049,1.03,,,,,,,CCSC(=S)SCC(=O)c1ccc(C(=O)N[C@@H](C)c2ccccc2)s1,15.8,,,,
